Test [1] in a line: inhibitors of TNFa-induced NFkB p65 translocation, primary screen, imaging, HUVEC, MLSMR starter and 10KST1 sets (AID 438;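 active = inhibition above 20% together with a positive visual image hit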;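 also: compound added about 3h40 before a 20 min TNFalpha stimulation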;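 as to inhibition: signal is the nuclear over cytoplasmic p65 intensity ratio per well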). To be noted: HUVEC TNFa-induced p65 nuclear translocation; cell count: measured here: nuclei count (cytotoxicity indicator), at 2.08 µM; inhibition: at 2 µM, stronger effect = higher value, 0% TNFa-plus-vehicle, 100% no-TNFa wells.
Test [2] is described as follows: inhibitors of mutant huntingtin aggregation, primary screen, imaging, exon1htt(103Q)mCFP cells, high-content imaging (AID 483;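 active = visual image review flags a hit and inhibition of aggregation exceeds 20%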;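 also: compound exposure lasted 3 days before fixation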;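 as to nuclei count: percent of the per-plate median nuclei count of sample wells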). The conditions noted are these: exon1htt(103Q)mCFP cell line, aggregate imaging, at 2 µM; inhibition of aggregation: stronger effect = higher value; nuclei count: measured here: cell count, toxicity.
The nature of test [3]: inhibitors of E-selectin induction by TNFa, primary screen, imaging, HUVEC, immunofluorescence, MLSMR starter and 10KST1 sets (AID 487;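 active = visually confirmed hit in the image check and inhibition above 20%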;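 as to inhibition: signal is fraction of cell area covered by stained E-selectin grains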;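 as to nuclei count: 100% = median nuclei count of all wells on the same plate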). To be noted: HUVEC TNFalpha-induced E-selectin immunofluorescence imaging, at 2 µM; inhibition: stronger effect = higher value; nuclei count: measured here: cell number, toxicity.
In test [4] the target is Voltage-gated potassium channel subunit beta-2 (Rattus norvegicus) (UniProt P62483). The experiment in a line: KvBeta enzyme negative modulators, primary screen, biochemical, NADPH fluorescence (AID 622;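 active = fluorescence slope higher than the sample average by over 3 SD, cut at about -0.22 in these data, passing the limit was not always enough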;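 also: slope of raw intensity against log time taken from 70 to 1610 s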). To be noted: recombinant KvBeta, 4-cyanobenzaldehyde reduction, at 10 µM, stronger effect = higher value.
Voltage-gated potassium channel subunit beta-2 (Rattus norvegicus), sequence (P62483 whole entry, looked up): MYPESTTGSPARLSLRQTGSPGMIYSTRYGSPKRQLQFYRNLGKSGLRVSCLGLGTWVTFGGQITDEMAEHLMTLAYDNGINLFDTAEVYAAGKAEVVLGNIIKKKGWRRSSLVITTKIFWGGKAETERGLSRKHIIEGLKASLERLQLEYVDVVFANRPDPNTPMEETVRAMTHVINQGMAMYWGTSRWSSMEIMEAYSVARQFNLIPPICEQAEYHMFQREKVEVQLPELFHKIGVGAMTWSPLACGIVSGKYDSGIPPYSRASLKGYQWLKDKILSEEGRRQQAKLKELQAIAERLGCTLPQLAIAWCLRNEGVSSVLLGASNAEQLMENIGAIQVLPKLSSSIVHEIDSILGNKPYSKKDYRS
The target is the same in test [5]. Briefly: KvBeta positive modulators, primary screen, biochemical, NADPH fluorescence (AID 623;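 active = NADPH fluorescence slope more negative than the mean of all samples by about 3 SD, 99.7% confidence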;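 also: fluorescence intensity change per second fitted from 20 to 320 s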). The conditions noted are these: Recombinant KvBeta, NADPH fluorescence decrease slope, 10 min; at 10 µM; stronger effect = lower value.
The target in test [6] is Muscarinic acetylcholine receptor M4 (Homo sapiens) (UniProt P08173). The experiment in a line: compounds altering M4/GIRK thallium flux, either direction, primary screen, M4 allosteric agonist project, cell-based, HEK293 M4/GIRK, BTC-AM (AID 625;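 active = fluorescence slope after compound addition differing from the mean of all tested samples at 99.7% confidence, mostly higher but some lower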;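 also: thallium influx through GIRK channels coupled to M4 in HEK293 cells with BTC-AM dye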). To be noted: at 10 µM, actives lie on both sides. Summed up:
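Material – HEK293 cells with M4 receptor and GIRK channels · Buffer or medium – pH 7.3 thallium assay buffer · Doses – one dose, 10 µM final · Timing – cells overnight at 37 °C, BTC-AM loading 1 h, reads 2 min total · Measured by – kinetic fluorescence with BTC-AM dye · Controls – carbachol and DMSO controls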

Test [7] is described as follows: inhibitors of Sendai virus-induced IRF3 signaling, primary screen, TLR/RLR signaling modifier project, cell-based, Sendai virus stimulus, luciferase, 10K MLSCN set (AID 602276).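 Also: firefly luciferase from ISG56 promoter only with Renilla not read in this screen; 0% = Sendai virus plus DMSO and 100% = medium plus DMSO without virus.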 To be noted: HEK293 RL24 IRF3 luciferase reporter, at 10 µM, stronger effect = higher value.
A short description of test [8]: inhibitors of poly I:C-induced TLR3 signaling, primary screen, cell-based, poly I:C stimulus, luciferase, 10K MLSCN set (AID 602277;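 active = inhibition of the reporter signal at or above 50%; inactive = inhibition below 50%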). The conditions noted are these: HEK293-TLR3 RL24 IRF3 luciferase reporter, at 10 µM, stronger effect = higher value. A general note: A reporter such as luciferase makes a cellular process visible.

Calls of active or inactive are those of the source.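 The calls were made as follows, unless noted: active = inhibition at or above 50% at 10 µM; inactive = inhibition below 50%.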

The values that follow come from PubChem BioAssay.

Muscarinic acetylcholine receptor M4 (Homo sapiens), sequence (P08173 whole entry, looked up): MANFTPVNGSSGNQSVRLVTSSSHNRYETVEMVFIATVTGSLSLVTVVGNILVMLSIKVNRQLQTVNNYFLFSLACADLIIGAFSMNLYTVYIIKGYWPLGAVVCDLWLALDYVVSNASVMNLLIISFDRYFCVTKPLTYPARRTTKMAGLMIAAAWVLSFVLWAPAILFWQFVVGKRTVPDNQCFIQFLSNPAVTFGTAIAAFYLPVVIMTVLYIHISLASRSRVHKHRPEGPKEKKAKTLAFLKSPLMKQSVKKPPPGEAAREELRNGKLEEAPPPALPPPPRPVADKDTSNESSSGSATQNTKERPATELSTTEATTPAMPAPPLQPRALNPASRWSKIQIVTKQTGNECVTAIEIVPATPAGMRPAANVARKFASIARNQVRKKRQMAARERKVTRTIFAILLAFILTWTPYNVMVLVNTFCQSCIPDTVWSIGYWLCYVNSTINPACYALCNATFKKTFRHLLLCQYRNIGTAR

Consider `Cc1ccc(CC23CN4CCN(CC(C4)C2O)C3)c(C)c1` (centres undefined), for which, in test [1], the cell count came to 435. Moreover, the inhibition in test [1] was 0% (inactive); in test [3] it was -40.9% (inactive); in test [7], 18.9% (inactive); in test [8] it was 14.1% (inactive). Besides, the inhibition of aggregation in test [2] was 2% (inactive). Moreover, the results for the nuclei count in test [2] and in test [3] were 107% and 116%, respectively. In addition, the results for the fluorescence slope in test [4] and in test [6] were -0.494 (inactive) and 0.0044 (inactive), respectively. Further, the NADPH fluorescence slope in test [5] is -2.9e-05 (inactive).

With `Cn1c(=O)c2c(nc(N3CCCCC3)n2CCSc2nc3ccccc3o2)n(C)c1=O`, in test [1], the cell count is 248. In addition, the inhibition is -3.6% (inactive) in test [1], 28.4% (inactive) in test [3], -13.5% (inactive) in test [7] and -11.3% (inactive) in test [8]. The inhibition of aggregation in test [2] was 2.8% (inactive). Also, the nuclei count was 71.3% in test [2] and 94.2% in test [3]. The fluorescence slope in test [4] is -0.451 (inactive); in test [6] it was 0.00597 (inactive). For the same molecule, in test [5], the NADPH fluorescence slope was 4.5e-05 (inactive).

Regarding `Cc1cc(C2C(C#N)=C(N)SC(N)=C2C#N)c(C)s1`, the cell count in test [1] is 755. Further, the inhibition is -5% (inactive) in test [1], -27.1% (inactive) in test [3], 8.05% (inactive) in test [7] and 20.2% (inactive) in test [8]. Besides, the inhibition of aggregation in test [2] is -30.7% (inactive). Besides, the nuclei count was found to be 102% in test [2] and 130% in test [3]. The figures for the fluorescence slope in test [4] and in test [6] were -0.573 (inactive) and 0.00245 (inactive), respectively. Moreover, the NADPH fluorescence slope in test [5] was -8.5e-05 (inactive).

`COc1ccc(NC(=O)Cn2nnc(-c3ccccc3N)n2)cc1OC`: in test [1], the cell count worked out at 656. Also, the inhibition in test [1] is -6.1% (inactive); in test [3] it was -51.2% (inactive); in test [7], 17.6% (inactive); in test [8] it was 14.6% (inactive). Also, the inhibition of aggregation in test [2] was 19.9% (inactive). Moreover, the nuclei count in test [2] worked out at 100%; in test [3] it was 121%. Also, the fluorescence slope is -0.595 (inactive) in test [4] and 0.00531 (inactive) in test [6]. In addition, in test [5], the NADPH fluorescence slope is 1e-05 (inactive).

Take `CCOC(=O)C1=C(C)NC(SC(C)=O)=NC1c1ccc(OC(C)=O)c(OC)c1` (centres undefined): the cell count in test [1] was determined as 550. Further, the inhibition in test [1] was 0% (inactive); in test [3] it was -10.1% (inactive); in test [7], 1.93% (inactive); in test [8] it was 1.43% (inactive). Moreover, the inhibition of aggregation in test [2] is 50% (active). In addition, the values for the nuclei count in test [2] and in test [3] were 64.7% and 101%, respectively. Besides, the fluorescence slope is -0.507 (inactive) in test [4] and 0.0052 (inactive) in test [6]. In addition, the NADPH fluorescence slope in test [5] was -0.000113 (inactive).

Regarding `Cc1nc2ccccc2c2oc(C(=O)NCc3ccccn3)cc12`, the cell count in test [1] came out at 234. Moreover, the inhibition in test [1] is -3.8% (inactive); in test [3], -75.8% (inactive); in test [7], -2.75% (inactive); in test [8], -16.5% (inactive). In addition, in test [2], the inhibition of aggregation was 17.9% (inactive). Besides, the nuclei count in test [2] turned out to be 65.8%; in test [3], 102%. Besides, the figures for the fluorescence slope in test [4] and in test [6] were -0.397 (inactive) and 0.00573 (inactive), respectively. In addition, in test [5], the NADPH fluorescence slope was 7.6e-05 (inactive).

On to `Cc1nc2ccccc2cc1C(=O)NCc1ccco1`, for which, in test [1], the cell count is 387. The inhibition was 3.2% (inactive) in test [1], -278% (inactive) in test [3], 1.46% (inactive) in test [7] and 0.0614% (inactive) in test [8]. Moreover, in test [2], the inhibition of aggregation was -3.6% (inactive). For the same molecule, the values for the nuclei count in test [2] and in test [3] were 75.3% and 126%, respectively. The fluorescence slope was -0.53 (inactive) in test [4] and 0.00494 (inactive) in test [6]. For the same molecule, the NADPH fluorescence slope in test [5] was -3.7e-05 (inactive).

For `CS(=O)(=O)N(CC(=O)N1CCN(c2cccc(Cl)c2)CC1)C1CCCCC1`, in test [1], the cell count came to 645. The inhibition in test [1] was -6% (inactive); in test [3] it was 8.8% (inactive); in test [7], 2.97% (inactive); in test [8] it was 0.307% (inactive). Further, in test [2], the inhibition of aggregation is 11% (inactive). The nuclei count in test [2] is 87.4%; in test [3], 78.2%. For the same molecule, the values for the fluorescence slope in test [4] and in test [6] were -0.576 (inactive) and 0.00576 (inactive), respectively. Besides, the NADPH fluorescence slope in test [5] is -4.3e-05 (inactive).

Regarding `COc1cc(OC)cc(-c2nc3nc(C)c(CCC(=O)O)c(C)n3n2)c1`, in test [1], the cell count worked out at 681. For the same molecule, the inhibition in test [1] is -14.6% (inactive); in test [3] it was 46.5% (inactive); in test [7], 21.9% (inactive); in test [8], 28.4% (inactive). For the same molecule, the inhibition of aggregation in test [2] is 0.2% (inactive). Moreover, the values for the nuclei count in test [2] and in test [3] were 111% and 97.4%, respectively. The fluorescence slope in test [4] is -0.522 (inactive); in test [6], 0.00535 (inactive). In test [5], the NADPH fluorescence slope is -3.8e-05 (inactive).

As for `CCCc1cc(=O)n2[nH]cnc2n1`, in test [1], the cell count was determined as 285. Besides, the inhibition was 11.4% (inactive) in test [1], -11.2% (inactive) in test [3], 11% (inactive) in test [7] and 19.9% (inactive) in test [8]. Further, in test [2], the inhibition of aggregation is -16% (inactive). The figures for the nuclei count in test [2] and in test [3] were 80% and 101%, respectively. In addition, the figures for the fluorescence slope in test [4] and in test [6] were -0.285 (inactive) and 0.00663 (inactive), respectively. In addition, the NADPH fluorescence slope in test [5] was -1.5e-05 (inactive).

For the molecule `CCC(=O)NC1(C(F)(F)F)C(=O)NC(C)=C1C#N` (centres undefined), the cell count in test [1] amounted to 382. In addition, the inhibition in test [1] is 3.6% (inactive); in test [3], -18.8% (inactive); in test [7], 14.9% (inactive); in test [8] it was 25.3% (inactive). In addition, in test [2], the inhibition of aggregation is 11.2% (inactive). For the same molecule, the nuclei count in test [2] came to 98.2%; in test [3], 105%. The fluorescence slope was -0.445 (inactive) in test [4] and 0.00561 (inactive) in test [6]. In addition, the NADPH fluorescence slope in test [5] is 4.4e-05 (inactive).

Turning to `CCCc1cc(C(N)=O)c(NC(=O)c2ccco2)s1`, the cell count in test [1] came to 356. Further, the inhibition in test [1] is -5.6% (inactive); in test [3], -45% (inactive); in test [7], -0.517% (inactive); in test [8], -22.9% (inactive). For the same molecule, in test [2], the inhibition of aggregation was 2.7% (inactive). Also, the nuclei count in test [2] is 97.2%; in test [3], 111%. For the same molecule, the fluorescence slope in test [4] was -0.54 (inactive); in test [6], 0.00337 (inactive). Further, in test [5], the NADPH fluorescence slope is -5.6e-05 (inactive).

`O=S(=O)(NCC(O)COCc1ccco1)c1cccs1` (centres undefined): the cell count in test [1] came to 297. In addition, the inhibition was 8% (inactive) in test [1], 1.6% (inactive) in test [3], 2.99% (inactive) in test [7] and 8.32% (inactive) in test [8]. For the same molecule, the inhibition of aggregation in test [2] was -14.1% (inactive). The nuclei count in test [2] was 108%; in test [3], 97.5%. For the same molecule, the results for the fluorescence slope in test [4] and in test [6] were -0.587 (inactive) and 0.00581 (inactive), respectively. For the same molecule, the NADPH fluorescence slope in test [5] was -3.7e-05 (inactive).

`COc1ccccc1C1/C(=C(\O)c2c(C)nc3c(C)cccn23)C(=O)C(=O)N1CCCN(C)C` (centres undefined): in test [1], the cell count was determined as 530. Besides, the inhibition in test [1] was -2.6% (inactive); in test [3], 35.1% (inactive); in test [7] it was 10.7% (inactive); in test [8], 20.7% (inactive). Also, the inhibition of aggregation in test [2] is -6.8% (inactive). Besides, the nuclei count worked out at 110% in test [2] and 121% in test [3]. For the same molecule, the fluorescence slope in test [4] was -0.298 (inactive); in test [6], 0.00521 (inactive). Moreover, the NADPH fluorescence slope in test [5] was -5.5e-05 (inactive).

A word on the inhibition: it is the change of the read-out against control, counted positive when it falls.
